Consider 5 compounds from ChEMBL document CHEMBL2406939, “Structure, synthesis, and biological activity of a C-20 bisacetylenic alcohol from a marine sponge Callyspongia sp” (J Nat Prod, 2013).

Calls of active or inactive are those of the source. The calls are words filed in the database; no cut-off is given here.

One assay concerns HeLa. As to the kind of experiment: Antiproliferative activity against human HeLa cells after 48 hrs by MTS assay. The class given is functional, cell-based. In a few lines:
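HeLa cells grown in EMEM + 10% FBS at 37 °C, 5% CO2. Seeded at 3 × 10^3 cells/well in EMEM + 10% FBS, incubated 24 h, then exposed to compounds for 48 h. Viability read by MTS assay. Final DMSO ≤0.5% (v/v). IC50 from viability.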
In general terms: Formazan colour is commonly taken as a measure of viable cells.

Assay [1] is described as follows: Antiproliferative activity against temperature-sensitive rat lymphatic endothelial cells assessed as cell viability at 10 uM after 48 hrs by MTS assay. The class given is functional. To be noted: read-out: Activity. The method, boiled down:
(§1)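 TR-LE cells kept on type I collagen-coated dishes in HuMedia-EB2/EG + 10% FBS at permissive 33 °C. Seeded at 8 × 10^3 cells/well in DMEM + 10% FBS on collagen I-coated plates. Allowed 3 h to adhere, then exposed to compounds (final 0.1–100 μM) for 48 h. Viability by MTS assay. Final DMSO ≤0.5% (v/v).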

Another assay has as its system Endothelial cell. The assay can be described thus: Antiproliferative activity against temperature-sensitive rat lymphatic endothelial cells assessed as cell viability at 100 uM after 48 hrs by MTS assay. The class given is functional, cell-based. The method, boiled down:
as §1

Assay [2] in a line: Antiproliferative activity against temperature-sensitive rat lymphatic endothelial cells after 48 hrs by MTS assay. The settings on record: Endothelial cell.

Turning to `CC(=O)O[C@H]1C(=O)[C@@]2(C)[C@H]([C@H](OC(=O)c3ccccc3)[C@]3(O)C[C@H](OC(=O)[C@H](O)[C@@H](NC(=O)c4ccccc4)c4ccccc4)C(C)=C1C3(C)C)[C@]1(OC(C)=O)CO[C@@H]1C[C@@H]2O` [PACLITAXEL], in the assay with HeLa, the IC50 was 1.7 nM.
As for `C#CC(=O)/C=C/CCCCCCCCCC/C=C/C(O)C#C` (stereo unspecified), the viability at 10 µM in assay [1] came out at 78%.
In the case of `C#CC(O)/C=C/CCCCCC` (stereo unspecified), the result in the assay with Endothelial cell was inactive.
For the compound `CC[C@]1(O)C[C@H]2CN(CCc3c([nH]c4ccccc34)[C@@](C(=O)OC)(c3cc4c(cc3OC)N(C=O)[C@H]3[C@@](O)(C(=O)OC)[C@H](OC(C)=O)[C@]5(CC)C=CCN6CC[C@]43[C@@H]65)C2)C1` [VINCRISTINE], the IC50 is 80 nM in assay [2] and 4.3 nM with HeLa.
On to `C#CC(=O)/C=C/CCCCCC`, for which the result in the assay with Endothelial cell was inactive.

A word on the IC50: it is the concentration that gives 50% inhibition. Low readings indicate higher potency, high ones lower potency.
